This is an account of results in ChEMBL document CHEMBL1145382, “Novel ergopeptides as dual ligands for adenosine and dopamine receptors” (J Med Chem, 2007).

For experiment [1], the target named is T1, Adenosine receptor A1 (Homo sapiens) (UniProt P30542).
T1 sequence (whole entry): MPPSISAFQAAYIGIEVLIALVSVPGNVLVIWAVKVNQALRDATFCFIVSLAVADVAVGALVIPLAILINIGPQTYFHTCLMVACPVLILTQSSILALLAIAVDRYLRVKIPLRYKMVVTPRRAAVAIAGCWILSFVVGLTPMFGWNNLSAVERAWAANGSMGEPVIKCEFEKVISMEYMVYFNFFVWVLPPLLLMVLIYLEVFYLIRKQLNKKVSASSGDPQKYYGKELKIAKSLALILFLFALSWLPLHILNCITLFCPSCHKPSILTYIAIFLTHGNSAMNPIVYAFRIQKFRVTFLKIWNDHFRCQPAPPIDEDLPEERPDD
As to the kind of experiment: Displacement of [3H]R-PIA from adenosine A1 receptor in lamb striatum membrane at 50 uM after 1 hr. The conditions noted are these: Ovis aries, target entry is the homologue from another species. The class given is cell membranes. In short, it runs like this: (§1)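 Single-concentration screen at 50 µM ergopeptide on lamb striatal membranes (0.5 mg protein/mL), 22 °C, 50 mM Tris-HCl pH 7.4. Radioligands: [3H]SCH 23390 1.2 nM (D1), [3H]YM 09151-2 0.9 nM (D2), [3H]R-PIA 2.2 nM (A1, with MgCl2 and ADA), [3H]CGS 21680 20.1 nM (A2A, with MgCl2 and ADA). Specific binding displaced, after filtration and scintillation counting.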

The target of experiment [2] is D(2) dopamine receptor (Homo sapiens) (UniProt P14416). As to the kind of experiment: Displacement of [3H]YM 09151-2 from dopamine D2 receptor in lamb striatum membrane at 50 uM after 2 hrs. The experiment is classed as cell membranes. The conditions noted are these: Ovis aries, target entry is the homologue from another species. A digest of the protocol: as §1
The target in experiment [3] is D(1A) dopamine receptor (Homo sapiens) (UniProt P21728). The experiment is described as follows: Displacement of [3H]SCH 23390 from dopamine D1 receptor in lamb striatum membrane at 50 uM after 1 hr. The class given is cell membranes. The conditions noted are these: Ovis aries, target entry is the homologue from another species. A digest of the protocol: as §1
In general terms: In a radioligand displacement assay an active substance lowers the binding of a labelled ligand.

The target of experiment [4] is T2, Adenosine receptor A2a (Homo sapiens, UniProt P29274). The experiment is described as follows: Displacement of [3H]CGS 21680 from adenosine A2A receptor in lamb striatum membrane at 50 uM after 2 hrs. The class given is cell membranes. The conditions noted are these: Ovis aries, target entry is the homologue from another species. A digest of the protocol: as §1

In experiment [5] the target is T2, Adenosine receptor A2a. The experiment is described as follows: Antagonist activity at adenosine A2A receptor in SH-SY5Y cells assessed as CGS-induced intracellular cAMP production at 50 uM. The class given is functional, cell-based. A digest of the protocol: (§2)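 SH-SY5Y neuroblastoma cells, endogenous A2AR, stably carrying human D2LR. Serum-starved 12-16 h, in HBSS with 50 µM zardaverine for 10 min, then 50 µM ergopeptide, alone or with the A2AR agonist CGS. 35 min total incubation. cAMP by competitive enzyme immunoassay. Three to six determinations, Student's t test.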
On the technique in general: Cyclic AMP is a second messenger, typically raised through Gs and lowered through Gi signalling.

Experiment [6] deals with T1, Adenosine receptor A1 (Homo sapiens). The experiment is described as follows: Antagonist activity at adenosine A1 receptor transfected in mouse L(tk-) cells assessed as inhibition of R-PIA-induced decrease in forskolin-induced cAMP levels. The experiment is classed as functional, cell-based. A digest of the protocol: (§3)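 Mouse Ltk- fibroblasts cotransfected with human A1R and D1R, preincubated 5-10 min at 22 °C with 50 µM SCH to block D1R. Then 50 µM zardaverine, 10 µM forskolin, and 50 µM ergopeptide, with or without 20 nM R-PIA or 50 µM DPCPX. 35 min total. cAMP by enzyme immunoassay. Three to six determinations.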

The target in experiment [7] is D(1A) dopamine receptor (Homo sapiens) (UniProt P21728). The experiment is described as follows: Agonist activity at dopamine D1 receptor transfected in mouse L(tk-) cells assessed as stimulation of cAMP levels. The experiment is classed as functional, cell-based. In short, it runs like this:
(§4)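 Mouse Ltk- fibroblasts cotransfected with human A1R and D1R, serum-starved 12-16 h. In HBSS with 50 µM zardaverine, then 50 µM ergopeptide, with or without 20 nM SKF or 50 µM SCH. 35 min total incubation. cAMP by competitive enzyme immunoassay. Three to six determinations, t test.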

For experiment [8] the target is unchanged. As to the kind of experiment: Antagonist activity at dopamine D1 receptor transfected in mouse L(tk-) cells assessed as inhibition of SKF-induced stimulation of forskolin-induced cAMP levels. The experiment is classed as functional, cell-based. In short, it runs like this:
as §4

Experiment [9] addresses T2, Adenosine receptor A2a. The experiment is described as follows: Agonist activity at adenosine A2A receptor in SH-SY5Y cells assessed as CGS-induced intracellular cAMP production at 50 uM. The experiment is classed as functional, cell-based. A digest of the protocol: as §2
For experiment [10], the target named is D(2) dopamine receptor (Homo sapiens) (UniProt P14416). The experiment is described as follows: Agonist activity at dopamine D2 receptor in SH-SY5Y cells assessed as inhibition of forskolin-activated intracellular cAMP production at 50 uM. The class given is functional, cell-based. In short, it runs like this: (§5)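 SH-SY5Y cells expressing human D2LR, preincubated 5-10 min at 22 °C with 5 µM ZM to block A2AR. Then 50 µM zardaverine, 10 µM forskolin, and 50 µM ergopeptide, with or without 150 nM quinpirole or 50 µM raclopride. 35 min total. cAMP by enzyme immunoassay. Three to six determinations, t test.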

The target in experiment [11] is T1, Adenosine receptor A1 (Homo sapiens). As to the kind of experiment: Agonist activity at adenosine A1 receptor transfected in mouse L(tk-) cells assessed as decrease in forskolin-induced cAMP levels. The experiment is classed as functional, cell-based. In short, it runs like this: as §3
Experiment [12] concerns the target D(2) dopamine receptor (Homo sapiens) (UniProt P14416). As to the kind of experiment: Antagonist activity at dopamine D2 receptor in SH-SY5Y cells assessed as effect on forskolin-activated intracellular cAMP production at 50 uM. The experiment is classed as functional, cell-based. A digest of the protocol:
as §5

Molecules are shown by their SMILES. The source made the active and inactive calls. The rule behind the calls is not given here. Non-standard residues stand in square brackets, D forms with d. Residues, ends and D or L forms follow the SMILES beside them. Phe(4-NO2) = N[C@@H](Cc1ccc([N+](=O)[O-])cc1)C(=O)O; Phe(4-F) = N[C@@H](Cc1ccc(F)cc1)C(=O)O; hCha = N[C@@H](CCC1CCCCC1)C(=O)O

T2 sequence (P29274 whole entry): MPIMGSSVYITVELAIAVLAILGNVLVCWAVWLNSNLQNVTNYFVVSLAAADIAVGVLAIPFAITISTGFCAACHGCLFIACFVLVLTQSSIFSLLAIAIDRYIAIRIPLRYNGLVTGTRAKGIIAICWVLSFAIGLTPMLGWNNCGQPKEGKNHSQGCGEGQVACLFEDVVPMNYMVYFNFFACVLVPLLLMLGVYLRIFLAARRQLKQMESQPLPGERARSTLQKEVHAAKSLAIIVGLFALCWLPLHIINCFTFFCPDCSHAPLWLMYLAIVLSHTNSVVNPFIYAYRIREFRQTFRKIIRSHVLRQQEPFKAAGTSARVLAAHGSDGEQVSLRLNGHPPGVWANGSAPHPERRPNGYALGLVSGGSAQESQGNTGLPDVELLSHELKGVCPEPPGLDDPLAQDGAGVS
Sequence of D(1A) dopamine receptor (Homo sapiens) (P21728 whole entry): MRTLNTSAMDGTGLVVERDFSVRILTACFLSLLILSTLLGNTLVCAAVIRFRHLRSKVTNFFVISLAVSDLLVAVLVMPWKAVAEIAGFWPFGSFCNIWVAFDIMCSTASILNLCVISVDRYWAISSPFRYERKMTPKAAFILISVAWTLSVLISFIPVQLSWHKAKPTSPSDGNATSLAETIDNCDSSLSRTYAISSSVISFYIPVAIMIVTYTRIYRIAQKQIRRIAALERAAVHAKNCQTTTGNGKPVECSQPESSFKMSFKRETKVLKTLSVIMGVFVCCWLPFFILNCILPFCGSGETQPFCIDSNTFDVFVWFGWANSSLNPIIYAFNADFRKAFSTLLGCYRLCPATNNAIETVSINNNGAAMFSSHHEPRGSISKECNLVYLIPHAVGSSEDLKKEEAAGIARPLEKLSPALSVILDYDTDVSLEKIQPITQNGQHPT
Sequence of D(2) dopamine receptor (Homo sapiens) (P14416 whole entry): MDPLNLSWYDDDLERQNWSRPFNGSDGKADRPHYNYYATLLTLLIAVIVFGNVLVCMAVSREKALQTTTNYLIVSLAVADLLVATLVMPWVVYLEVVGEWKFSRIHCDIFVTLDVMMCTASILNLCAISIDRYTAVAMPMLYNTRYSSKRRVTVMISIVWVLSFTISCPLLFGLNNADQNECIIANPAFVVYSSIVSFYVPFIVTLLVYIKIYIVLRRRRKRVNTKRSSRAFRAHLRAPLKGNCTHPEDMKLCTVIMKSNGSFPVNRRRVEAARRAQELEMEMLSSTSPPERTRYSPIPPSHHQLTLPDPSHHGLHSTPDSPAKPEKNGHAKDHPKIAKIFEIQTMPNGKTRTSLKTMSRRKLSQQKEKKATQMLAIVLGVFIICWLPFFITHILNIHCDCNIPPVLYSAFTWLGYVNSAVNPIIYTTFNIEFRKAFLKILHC

`CC(=O)N[C@@H](Cc1ccc([N+](=O)[O-])cc1)C(=O)N[C@@H](CCC1CCCCC1)C(=O)N1CCCC(C(N)=O)C1` (some centres undefined): the Activity (in [1]; in [2]; in experiment [3]; at Adenosine receptor A2a [4]) was less than 40% in each case.

Take `CC(C)[C@H](NC(=O)[C@H](CCC1CCCCC1)NC(=O)[C@@H]1C=C2c3cccc4[nH]cc(c34)C[C@H]2N(C)C1)C(=O)N1CCC[C@H]1C(N)=O`: the Activity (in experiment [1]; in [2]; in experiment [3]; at Adenosine receptor A2a [4]) was less than 40% in each case. Further, the outcome (on Adenosine receptor A2a [5]; in [6]; in experiment [7]; in experiment [10]) was Active. Further, the outcome (in [8]; on Adenosine receptor A2a [9]; in experiment [11]) was inactive.

Take `CC(=O)N[C@@H](Cc1ccc([N+](=O)[O-])cc1)C(=O)N[C@@H](Cc1ccc(F)cc1)C(=O)N1CCCC(C(N)=O)C1` (some centres undefined): the Activity (in experiment [1]; in [2]; in experiment [3]; on Adenosine receptor A2a [4]) was less than 40% throughout.

Consider `CC(=O)N[C@H](C(=O)N[C@@H](CCC1CCCCC1)C(=O)N1c2ccccc2C[C@H]1C(N)=O)C(C)C`, for which the Activity (in [1]; in [2]; in [3]; on Adenosine receptor A2a [4]) was less than 40% throughout.

As for `CC(=O)N[C@H](C(=O)N[C@@H](Cc1ccc(F)cc1)C(=O)N1CCC[C@H]1C(N)=O)C(C)C` (Ac-Val-[Phe(4-F)]-Pro-NH2), the Activity (in experiment [1]; in [2]; in experiment [3]; at Adenosine receptor A2a [4]) was less than 40% throughout.

`CC(=O)N[C@H](C(=O)N[C@@H](CCC1CCCCC1)C(=O)N1CCCC(C(N)=O)C1)C(C)C` (some centres undefined): the Activity (in experiment [1]; in experiment [2]; in experiment [3]; at Adenosine receptor A2a [4]) was less than 40% throughout.

For the compound `CC(C)[C@H](NC(=O)[C@H](Cc1ccc([N+](=O)[O-])cc1)NC(=O)[C@@H]1C=C2c3cccc4[nH]cc(c34)C[C@H]2N(C)C1)C(=O)N1c2ccccc2C[C@H]1C(N)=O`, the Activity (in [1]; in experiment [2]; in experiment [3]; on Adenosine receptor A2a [4]) was less than 40% in each case. Besides, the result in experiment [6], in experiment [7] and in experiment [10] was Active. Besides, the outcome (in experiment [8]; at Adenosine receptor A2a [9]; in experiment [11]) was inactive.

As for `CC(=O)N[C@@H](CCC1CCCCC1)C(=O)N[C@@H](Cc1ccc(F)cc1)C(=O)N1CCC[C@H]1C(N)=O` (Ac-[hCha]-[Phe(4-F)]-Pro-NH2), the Activity (in [1]; in experiment [2]; in experiment [3]; on Adenosine receptor A2a [4]) was less than 40% each time.

With `CN1C[C@H](C(N)=O)C=C2c3cccc4[nH]cc(c34)C[C@H]21`, the Activity (in experiment [1]; in experiment [2]; in experiment [3]; at Adenosine receptor A2a [4]) was less than 40% each time.

Regarding `CC(C)[C@H](NC(=O)[C@H]1C=C2c3cccc4[nH]cc(c34)C[C@H]2N(C)C1)C(=O)N[C@@H](Cc1ccc([N+](=O)[O-])cc1)C(=O)N1CCC[C@H]1C(N)=O`, the Activity (in experiment [1]; in experiment [2]; in [3]; on Adenosine receptor A2a [4]) was less than 40% throughout. Moreover, the result (on Adenosine receptor A2a [5]; in experiment [6]; in experiment [7]; in experiment [10]) was Active. Also, the result (in experiment [8]; at Adenosine receptor A2a [9]; in [11]) was inactive.

`CC(=O)N[C@H](C(=O)N[C@@H](Cc1ccc([N+](=O)[O-])cc1)C(=O)N1CCC[C@H]1C(N)=O)C(C)C` (Ac-Val-[Phe(4-NO2)]-Pro-NH2): the Activity (in experiment [1]; in experiment [2]; in experiment [3]; at Adenosine receptor A2a [4]) was less than 40% throughout.

On to `CC(=O)N[C@@H](CCC1CCCCC1)C(=O)N[C@H](C(=O)N1CCC[C@H]1C(N)=O)C(C)C` (Ac-[hCha]-Val-Pro-NH2), for which the Activity (in [1]; in [2]; in experiment [3]; at Adenosine receptor A2a [4]) was less than 40% in each case.

With `CC(C)[C@H](NC(=O)[C@@H]1C=C2c3cccc4[nH]cc(c34)C[C@H]2N(C)C1)C(=O)N[C@@H](Cc1ccc(F)cc1)C(=O)N1CCC[C@H]1C(N)=O`, the Activity (in experiment [1]; in experiment [2]; in experiment [3]; at Adenosine receptor A2a [4]) was less than 40% each time. In addition, the result in experiment [6], in experiment [12] and in experiment [7] was Active. Also, the outcome (in experiment [8]; on Adenosine receptor A2a [9]; in experiment [11]) was inactive.

On to `CC(=O)N[C@@H](Cc1ccc([N+](=O)[O-])cc1)C(=O)N[C@H](C(=O)N1c2ccccc2C[C@H]1C(N)=O)C(C)C`, for which the Activity (in [1]; in experiment [2]; in experiment [3]; at Adenosine receptor A2a [4]) was less than 40% in each case.

Take `CN1C[C@H](C(=O)N[C@@H](Cc2ccc([N+](=O)[O-])cc2)C(=O)N[C@@H](CCC2CCCCC2)C(=O)N2CCCC(C(N)=O)C2)C=C2c3cccc4[nH]cc(c34)C[C@H]21` (some centres undefined): the Activity (in experiment [1]; in experiment [2]; in experiment [3]; on Adenosine receptor A2a [4]) was less than 40% each time. The outcome in experiment [6], in experiment [7] and in experiment [10] was Active. The result (in [8]; at Adenosine receptor A2a [9]; in experiment [11]) was inactive.

Take `CN1C[C@H](C(=O)N[C@@H](Cc2ccc([N+](=O)[O-])cc2)C(=O)N[C@@H](Cc2ccc(F)cc2)C(=O)N2CCCC(C(N)=O)C2)C=C2c3cccc4[nH]cc(c34)C[C@H]21` (some centres undefined): the Activity (in experiment [1]; in experiment [2]; in experiment [3]; on Adenosine receptor A2a [4]) was less than 40% each time. Besides, the result (at Adenosine receptor A2a [5]; in experiment [6]; in [7]; in experiment [10]) was Active. The outcome (in experiment [8]; at Adenosine receptor A2a [9]; in [11]) was inactive.

For the compound `CC(C)[C@H](NC(=O)[C@@H]1C=C2c3cccc4[nH]cc(c34)C[C@H]2N(C)C1)C(=O)N[C@@H](Cc1ccc([N+](=O)[O-])cc1)C(=O)N1CCC[C@H]1C(N)=O`, the Activity (in [1]; in [2]; in experiment [3]; on Adenosine receptor A2a [4]) was less than 40% throughout. The result (on Adenosine receptor A2a [5]; in experiment [6]; in experiment [7]; in [10]) was Active. For the same compound, the result (in experiment [8]; on Adenosine receptor A2a [9]; in experiment [11]) was inactive.
